Source: ChEMBL document CHEMBL3120087, “3D QSAR studies based in silico screening of 4,5,6-triphenyl-1,2,3,4-tetrahydropyrimidine analogs for anti-inflammatory activity” (2014)

Key:
Rattus norvegicus [1] = experiment: Antiinflammatory activity in rat assessed as reduction of paw edema; type: functional
Procedure, shortened: (§1)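 Albino rats of either sex (150–200 g), six per group, fasted 12 h with water only. […] Paw volume measured by plethysmometer immediately (initial) and then hourly to 4 h. Mean paw volume ± SEM reported with % inhibition of edema versus control.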

Rattus norvegicus [2] = experiment: Antiinflammatory activity in albino rat assessed as inhibition of carrageenan-induced paw edema at 20 mg/kg, po administered 1 hr prior to carrageenan challenge measured after 3 hrs relative to vehicle-treated control; type: functional; procedure, shortened: as §1
Rattus norvegicus [3] = experiment: Antiinflammatory activity in albino rat assessed as inhibition of carrageenan-induced paw edema at 20 mg/kg, po administered 1 hr prior to carrageenan challenge measured after 2 hrs relative to vehicle-treated control; type: functional; procedure, shortened: as §1
Rattus norvegicus [4] = experiment: Antiinflammatory activity in albino rat assessed as inhibition of carrageenan-induced paw edema at 20 mg/kg, po administered 1 hr prior to carrageenan challenge measured after 4 hrs relative to vehicle-treated control; type: functional; procedure, shortened: as §1
Rattus norvegicus [5] = experiment: Antiinflammatory activity in albino rat assessed as inhibition of carrageenan-induced paw edema at 20 mg/kg, po administered 1 hr prior to carrageenan challenge measured after 1 hr relative to vehicle-treated control; type: functional; procedure, shortened: as §1
Rattus norvegicus [6] = experiment: Antiinflammatory activity in albino rat assessed as inhibition of carrageenan-induced paw edema at 20 mg/kg, po administered 1 hr prior to carrageenan challenge measured after 24 hrs relative to vehicle-treated control; type: functional
[7] = target: T1, Prostaglandin G/H synthase 1 (Ovis aries) (UniProt P05979); experiment: Inhibition of ovine COX1 using TMPD as substrate at 20 uM incubated for 5 mins prior to substrate addition measured after 5 mins by colorimetry
T1 sequence (whole entry): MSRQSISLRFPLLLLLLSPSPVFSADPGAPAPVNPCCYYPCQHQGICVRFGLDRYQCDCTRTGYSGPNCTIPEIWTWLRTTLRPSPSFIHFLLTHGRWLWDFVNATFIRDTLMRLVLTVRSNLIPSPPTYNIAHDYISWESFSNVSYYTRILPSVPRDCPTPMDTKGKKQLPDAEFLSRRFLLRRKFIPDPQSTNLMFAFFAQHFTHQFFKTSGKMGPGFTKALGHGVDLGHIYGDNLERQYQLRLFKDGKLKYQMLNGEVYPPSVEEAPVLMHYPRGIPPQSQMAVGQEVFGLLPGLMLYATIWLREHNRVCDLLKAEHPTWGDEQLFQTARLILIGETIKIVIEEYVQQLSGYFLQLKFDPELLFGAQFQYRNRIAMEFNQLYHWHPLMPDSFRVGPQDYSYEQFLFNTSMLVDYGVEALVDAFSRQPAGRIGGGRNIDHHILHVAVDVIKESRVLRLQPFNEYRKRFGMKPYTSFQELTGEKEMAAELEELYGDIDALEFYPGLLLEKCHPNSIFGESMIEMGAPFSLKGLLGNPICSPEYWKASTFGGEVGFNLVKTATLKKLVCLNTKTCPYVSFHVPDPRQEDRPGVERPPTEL
Procedure, shortened: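 Colorimetric COX assay using peroxidase activity of ovine cyclooxygenase to oxidize TMPD. Assay mixture mixed and incubated at 25 °C for 5 min. Enzyme activity read as absorbance at 590 nm.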

Compound: COc1ccc(C2NC(S)=NC(c3ccccc3)=C2CC(=O)O)cc1 (configuration not stated)
- log(activity) (Rattus norvegicus [1]): 0.92

Compound: O=C(O)CC1=C(c2ccccc2)N=C(S)NC1c1ccco1 (configuration not stated)
- log(activity) (Rattus norvegicus [1]): 0.57

Compound: O=C(O)CC1=C(c2ccccc2)N=C(S)NC1c1ccc(Cl)cc1 (configuration not stated)
- log(activity) (Rattus norvegicus [1]): 0.88

Compound: N=C1NC(c2ccc(Cl)cc2)=C(CC(=O)O)C(c2ccccc2)N1 (configuration not stated)
- log(activity) (Rattus norvegicus [1]): 0.78

Compound: N=C1NC(c2ccc(Cl)cc2)=C(CC(=O)O)C(c2ccc(Cl)cc2)N1 (configuration not stated)
- log(activity) (Rattus norvegicus [1]): 0.74

Compound: COc1ccc(OC)c(C2NC(=O)NC(c3ccc(S(C)(=O)=O)cc3)=C2c2ccccc2)c1 (configuration not stated)
- inhibition in vivo at 20 mg/kg (Rattus norvegicus [2]): 24.4%
- inhibition in vivo at 20 mg/kg (Rattus norvegicus [3]): 19.1%
- inhibition in vivo at 20 mg/kg (Rattus norvegicus [4]): 17.3%
- inhibition in vivo at 20 mg/kg (Rattus norvegicus [5]): 35.6%

Compound: N=C1NC(c2ccc(Cl)cc2)=C(CC(=O)O)C(c2cccs2)N1 (configuration not stated)
- log(activity) (Rattus norvegicus [1]): 0.64

Compound: Cc1ccc(C2=C(CC(=O)O)C(c3ccco3)NC(S)=N2)cc1 (configuration not stated)
- log(activity) (Rattus norvegicus [1]): 0.31

Compound: COc1ccc(OC)c(C2NC(=O)NC(c3ccc(Cl)cc3)=C2c2ccc(S(N)(=O)=O)cc2)c1 (configuration not stated)
- inhibition in vivo at 20 mg/kg (Rattus norvegicus [2]): 24.4%
- inhibition in vivo at 20 mg/kg (Rattus norvegicus [3]): 28.1%
- inhibition in vivo at 20 mg/kg (Rattus norvegicus [4]): 14.3%
- inhibition in vivo at 20 mg/kg (Rattus norvegicus [5]): 18%

Compound: COc1ccc(C2NC(S)=NC(c3ccc(Cl)cc3)=C2CC(=O)O)cc1 (configuration not stated)
- log(activity) (Rattus norvegicus [1]): 1.02

Compound: N=C1NC(c2ccc(Cl)cc2)=C(CC(=O)O)C(c2cccnc2)N1 (configuration not stated)
- log(activity) (Rattus norvegicus [1]): 0.54

Compound: O=C(O)CC1=C(c2ccccc2)N=C(S)NC1c1cccnc1 (configuration not stated)
- log(activity) (Rattus norvegicus [1]): 0.46

Compound: COc1ccc(C2NC(=S)NC(c3ccc(S(C)(=O)=O)cc3)=C2c2ccccc2)c(OC)c1 (configuration not stated)
- inhibition in vivo at 20 mg/kg (Rattus norvegicus [2]): 10.2%
- inhibition in vivo at 20 mg/kg (Rattus norvegicus [3]): 26.7%
- inhibition in vivo at 20 mg/kg (Rattus norvegicus [5]): 15.3%

Compound: COc1ccc(C2NC(=O)NC(c3ccc(S(C)(=O)=O)cc3)=C2c2ccccc2)c(OC)c1 (configuration not stated)
- inhibition in vivo at 20 mg/kg (Rattus norvegicus [2]): 39.1%
- inhibition in vivo at 20 mg/kg (Rattus norvegicus [3]): 28.1%
- inhibition in vivo at 20 mg/kg (Rattus norvegicus [5]): 21.6%

Compound: Cc1ccc(C2=C(CC(=O)O)C(c3cccnc3)NC(=N)N2)cc1 (configuration not stated)
- log(activity) (Rattus norvegicus [1]): 0.58

Compound: CS(=O)(=O)c1ccc(C2=C(c3ccccc3)C(c3ccccc3)NC(=S)N2)cc1 (configuration not stated)
- inhibition in vivo at 20 mg/kg (Rattus norvegicus [2]): 43.1%
- inhibition in vivo at 20 mg/kg (Rattus norvegicus [3]): 30.9%
- inhibition in vivo at 20 mg/kg (Rattus norvegicus [4]): 18.4%
- inhibition in vivo at 20 mg/kg (Rattus norvegicus [5]): 46.9%

Compound: Cc1ccc(C2=C(CC(=O)O)C(c3ccc(Cl)cc3)NC(S)=N2)cc1 (configuration not stated)
- log(activity) (Rattus norvegicus [1]): 0.72

Compound: N=C1NC(c2ccccc2)=C(CC(=O)O)C(c2cccs2)N1 (configuration not stated)
- log(activity) (Rattus norvegicus [1]): 0.51

Compound: N=C1NC(c2ccccc2)=C(CC(=O)O)C(c2cccnc2)N1 (configuration not stated)
- log(activity) (Rattus norvegicus [1]): 0.3

Compound: O=C(O)CC1=C(c2ccc(Cl)cc2)N=C(S)NC1c1ccccc1 (configuration not stated)
- log(activity) (Rattus norvegicus [1]): 0.65

Compound: N=C1NC(c2ccccc2)=C(CC(=O)O)C(c2ccco2)N1 (configuration not stated)
- log(activity) (Rattus norvegicus [1]): 0.55

Compound: Cc1ccc(C2=C(CC(=O)O)C(c3cccnc3)NC(S)=N2)cc1 (configuration not stated)
- log(activity) (Rattus norvegicus [1]): 0.11

Compound: COc1ccc(OC)c(C2NC(=N)NC(c3ccc(S(C)(=O)=O)cc3)=C2c2ccccc2)c1 (configuration not stated)
- inhibition in vivo at 20 mg/kg (Rattus norvegicus [2]): 20.3%
- inhibition in vivo at 20 mg/kg (Rattus norvegicus [3]): 24.3%
- inhibition in vivo at 20 mg/kg (Rattus norvegicus [4]): 10.7%
- inhibition in vivo at 20 mg/kg (Rattus norvegicus [5]): 25.2%

Compound: Cc1ccc(C2=C(CC(=O)O)C(c3ccccc3)NC(=N)N2)cc1 (configuration not stated)
- log(activity) (Rattus norvegicus [1]): 0.82

Compound: Cc1ccc(C2=C(CC(=O)O)C(c3ccccc3)NC(S)=N2)cc1 (configuration not stated)
- log(activity) (Rattus norvegicus [1]): 0.82

Compound: O=C(O)CC1=C(c2ccc(Cl)cc2)N=C(S)NC1c1cccs1 (configuration not stated)
- log(activity) (Rattus norvegicus [1]): 0.54

Compound: O=C(O)CC1=C(c2ccc(Cl)cc2)N=C(S)NC1c1ccc(Cl)cc1 (configuration not stated)
- log(activity) (Rattus norvegicus [1]): 0.82

Compound: N=C1NC(c2ccccc2)=C(CC(=O)O)C(c2ccccc2)N1 (configuration not stated)
- log(activity) (Rattus norvegicus [1]): 0.64

Compound: O=C(O)CC1=C(c2ccccc2)N=C(S)NC1c1ccccc1 (configuration not stated)
- log(activity) (Rattus norvegicus [1]): 0.52

Compound: Cc1ccc(C2=C(CC(=O)O)C(c3cccs3)NC(=N)N2)cc1 (configuration not stated)
- log(activity) (Rattus norvegicus [1]): 0.64

Compound: COc1ccc(C2NC(=N)NC(c3ccc(Cl)cc3)=C2c2ccc(S(C)(=O)=O)cc2)cc1 (configuration not stated)
- inhibition in vivo at 20 mg/kg (Rattus norvegicus [2]): 43.6%
- inhibition in vivo at 20 mg/kg (Rattus norvegicus [3]): 20.5%
- inhibition in vivo at 20 mg/kg (Rattus norvegicus [4]): 28.6%
- inhibition in vivo at 20 mg/kg (Rattus norvegicus [6]): 15.6%
- inhibition in vivo at 20 mg/kg (Rattus norvegicus [5]): 30.2%

Compound: COc1ccc(C2NC(=N)NC(c3ccc(Cl)cc3)=C2CC(=O)O)cc1 (configuration not stated)
- log(activity) (Rattus norvegicus [1]): 0.92

Compound: Cc1ccc(-c2cc(C(F)(F)F)nn2-c2ccc(S(N)(=O)=O)cc2)cc1 [CELECOXIB]
- inhibition in vivo at 20 mg/kg (Rattus norvegicus [2]): 32.5%
- inhibition in vivo at 20 mg/kg (Rattus norvegicus [3]): 41.9%
- inhibition in vivo at 20 mg/kg (Rattus norvegicus [4]): 17.9%
- inhibition in vivo at 20 mg/kg (Rattus norvegicus [6]): 6.49%
- inhibition in vivo at 20 mg/kg (Rattus norvegicus [5]): 48.2%

Compound: O=C(O)CC1=C(c2ccc(Cl)cc2)N=C(S)NC1c1cccnc1 (configuration not stated)
- log(activity) (Rattus norvegicus [1]): 0.35

Compound: COc1ccc(C2NC(=N)NC(c3ccc(S(C)(=O)=O)cc3)=C2c2ccccc2)cc1OC (configuration not stated)
- inhibition in vivo at 20 mg/kg (Rattus norvegicus [2]): 37.1%
- inhibition in vivo at 20 mg/kg (Rattus norvegicus [3]): 18.6%
- inhibition in vivo at 20 mg/kg (Rattus norvegicus [4]): 11.3%
- inhibition in vivo at 20 mg/kg (Rattus norvegicus [6]): 3.9%
- inhibition in vivo at 20 mg/kg (Rattus norvegicus [5]): 24.8%

Compound: Cc1ccc(C2=C(CC(=O)O)C(c3cccs3)NC(S)=N2)cc1 (configuration not stated)
- log(activity) (Rattus norvegicus [1]): 0.28

Compound: O=C(O)CC1=C(c2ccccc2)N=C(S)NC1c1cccs1 (configuration not stated)
- log(activity) (Rattus norvegicus [1]): 0.64

Compound: COc1ccc(C2NC(=N)NC(c3ccccc3)=C2CC(=O)O)cc1 (configuration not stated)
- log(activity) (Rattus norvegicus [1]): 0.82

Compound: N=C1NC(c2ccccc2)=C(CC(=O)O)C(c2ccc(Cl)cc2)N1 (configuration not stated)
- log(activity) (Rattus norvegicus [1]): 0.64

Compound: COc1ccc(C2NC(S)=NC(c3ccc(C)cc3)=C2CC(=O)O)cc1 (configuration not stated)
- log(activity) (Rattus norvegicus [1]): 0.96

Compound: COc1ccc(C2NC(=N)NC(c3ccc(C)cc3)=C2CC(=O)O)cc1 (configuration not stated)
- log(activity) (Rattus norvegicus [1]): 0.88

Compound: O=C(O)CC1=C(c2ccc(Cl)cc2)N=C(S)NC1c1ccco1 (configuration not stated)
- log(activity) (Rattus norvegicus [1]): 0.24

Compound: Cc1ccc(C2=C(CC(=O)O)C(c3ccc(Cl)cc3)NC(=N)N2)cc1 (configuration not stated)
- log(activity) (Rattus norvegicus [1]): 0.68

Compound: CN(C)c1ccc(C2NC(=O)NC(c3ccc(Cl)cc3)=C2c2ccc(S(C)(=O)=O)cc2)cc1 (configuration not stated)
- inhibition in vivo at 20 mg/kg (Rattus norvegicus [2]): 28.9%
- inhibition in vivo at 20 mg/kg (Rattus norvegicus [3]): 27.6%
- inhibition in vivo at 20 mg/kg (Rattus norvegicus [4]): 16.1%
- inhibition in vivo at 20 mg/kg (Rattus norvegicus [5]): 18%

Compound: Cc1ccc(C2=C(CC(=O)O)C(c3ccco3)NC(=N)N2)cc1 (configuration not stated)
- log(activity) (Rattus norvegicus [1]): 0.54

Compound: N=C1NC(c2ccc(Cl)cc2)=C(CC(=O)O)C(c2ccco2)N1 (configuration not stated)
- log(activity) (Rattus norvegicus [1]): 0.56

Compound: CN(C)c1ccc(C2NC(=O)NC(c3ccc(S(C)(=O)=O)cc3)=C2c2ccccc2)cc1 (configuration not stated)
- inhibition in vivo at 20 mg/kg (Rattus norvegicus [2]): 26.9%
- inhibition [7]: 2.36%
- inhibition in vivo at 20 mg/kg (Rattus norvegicus [3]): 41.4%
- inhibition in vivo at 20 mg/kg (Rattus norvegicus [4]): 9.52%
- inhibition in vivo at 20 mg/kg (Rattus norvegicus [5]): 46.9%
